Calb FLC = C. albicans growth modulation with fluconazole. C. albicans CaCi-2 (fluconazole-resistant clinical isolate) + fluconazole, Alamar Blue growth, 48 h. growth inhibition, % (concentration not given with the values). 0.57% of 300,000 active. AID 1979;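 active = growth inhibition above about 58% in most replicates, limit read from the data, passing the limit was not always enough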;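 note: all wells also contain fluconazole at 8 µg/ml as a sub-toxic cotreatment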
IMP-1 inh-1 = inhibitors of Pseudomonas aeruginosa IMP-1 metallo-beta-lactamase; AID 1556; purified IMP-1, nitrocefin hydrolysis, epi-absorbance fluorescence; 0.45% of 290,000 active; inhibition, % at 5.6 µM;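 active = inhibition above the mean plus 3 SD of all compounds in the same screening run, cut at about 4.5% in these data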
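Material – recombinant IMP-1 enzyme, purified · Amount – IMP-1 0.2 nM before substrate addition · Medium – HEPES buffer pH 7.1 with ZnSO4 and Brij 35 · Timing – 25 °C, 15 min preincubation, 25 min reaction · Measured by – plate fluorescence quenching by hydrolysis product, ex 480/em 530 nm · Read-out – percent enzyme inhibition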
VIM-2 inh = inhibitors of Pseudomonas aeruginosa VIM-2 metallo-beta-lactamase; purified VIM-2, nitrocefin hydrolysis, epi-absorbance fluorescence; inhibition, % at 5.6 µM; 0.89% of 290,000 active; AID 1527;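 active = inhibition above the mean of all tested compounds plus 3 SD, cutoff set per screening run, cut at about 7.5% in these data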;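 note: red hydrolysis product quenches plate fluorescence so inhibitors raise well fluorescence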
ASAP1 GAP inh = blocks human ASAP1-stimulated Arf1 GTP hydrolysis; GDP FP detection; inhibition, % at 16.5 µM; 0.19% of 360,000 active; AID 624377; in the data active = inhibition above about 25%
PHOSPHO1 block = PHOSPHO1 (human) inhibition; Q8TCT1; recombinant PHOSPHO1, absorbance phosphatase assay; inhibition, % at 13.3 µM; 1.1% of 290,000 active; AID 1565; in the data active = inhibition above about 60%
Target sequence (Q8TCT1 whole entry, looked up): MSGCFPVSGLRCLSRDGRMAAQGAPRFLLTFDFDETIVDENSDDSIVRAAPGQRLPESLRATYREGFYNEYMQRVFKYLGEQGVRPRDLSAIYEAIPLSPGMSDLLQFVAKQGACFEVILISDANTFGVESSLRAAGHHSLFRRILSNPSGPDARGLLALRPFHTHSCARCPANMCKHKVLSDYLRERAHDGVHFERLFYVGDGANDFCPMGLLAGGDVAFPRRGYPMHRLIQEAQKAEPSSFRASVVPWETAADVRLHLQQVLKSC
ARFGAP1 inh = inhibitors of rat ARFGAP1. Q62848. Arfgap1-stimulated ARF1 GTP hydrolysis, GDP FP detection. 0.26% of 360,000 active. inhibition, % at 16.5 µM;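 active = inhibition above a per-plate limit, mean inhibition of low control wells plus 3 SD, cut at about 25% in these data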
Target sequence (Q62848 1-136 limits assumed): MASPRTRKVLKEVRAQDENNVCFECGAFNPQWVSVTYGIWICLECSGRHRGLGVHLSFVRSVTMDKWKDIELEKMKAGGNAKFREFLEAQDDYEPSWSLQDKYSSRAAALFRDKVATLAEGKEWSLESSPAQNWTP
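Material: rat Arfgap1 GAP domain (His6, aa 1-136), purified enzyme. Also added: human ARF1(Δ1-17)-GTP substrate. Compound dosing: 16.5 µM single point, 1.26% DMSO. Timing: enzyme reaction 120 min at 25 °C after 20 min preincubation. Signal: GDP detection by fluorescence polarization. Read-out basis: percent inhibition of GAP-stimulated GDP formation, scaled between DMSO and no-Arfgap1 medians.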
IMP-1 inh-2 = IMP-1 inhibition, counter-screen for VIM-2 inhibitors. inhibition, % at 5.6 µM. 1,300 tested, under 10 active. purified IMP-1, nitrocefin hydrolysis, epi-absorbance fluorescence. shares compounds with VIM-2 inh; call rule not given here
VIM-2 FRET ctr = counter-screen for VIM-2 inhibitors: epi-absorbance artifacts via FRET | inhibition, % at 5.6 µM | shares compounds with VIM-2 inh | 23% of 1,300 active | purified VIM-2, CCF2 FRET substrate hydrolysis;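 active = inhibition above the mean of all tested compounds plus 3 SD, cut at about 19% in these data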
TEM-1 counter = TEM-1 inhibition, counter-screen for VIM-2 inhibitors. Purified TEM-1, nitrocefin hydrolysis, epi-absorbance fluorescence. 3% of 1,300 active. shares compounds with VIM-2 inh. inhibition, % at 5.6 µM;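 active = inhibition above that campaign's mean inhibition plus 3 SD, cut at about 0.46% in these data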
VIM-2 inh conf = confirmation of P. aeruginosa VIM-2 metallo-beta-lactamase inhibitors | 96% of 1,300 active | shares compounds with VIM-2 inh | purified VIM-2, nitrocefin hydrolysis, epi-absorbance | inhibition, % at 5.6 µM;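 active = inhibition of the VIM-2 beta-lactamase enzyme above about 11% from the earlier first-round screen, limit read from the data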
Of the large screens only hits and unclear results are named; the others gave an inactive call (follow-up assays come after a bar, where shown). Rows were chosen to be rich in hits. Some 2.6% of all compounds tested hit in one or more screens of this group.

COC(=O)[C@@H](N[C@H](/C=C/c1ccccc1)[C@@H](O)Cc1ccccc1)C(C)C	none (no result: Calb FLC, IMP-1 inh-1, VIM-2 inh, PHOSPHO1 block)
O=C(c1cc(C2CC2)nn1-c1ccccc1)N1CCN(S(=O)(=O)c2ccccc2F)CC1	none (no result: Calb FLC, IMP-1 inh-1, VIM-2 inh, PHOSPHO1 block)
S=c1[nH]nc(-c2ccc(Cl)cc2Cl)n1-c1ccccc1	none
CC(C)(C)OC(=O)NNC(=O)c1ccc(Cl)cc1	none
COC(=O)C1=C(C)N(C)C(=NCC2CC2)NC1c1cccc(Cl)c1 (configuration not stated)	none (no result: Calb FLC, IMP-1 inh-1, VIM-2 inh, PHOSPHO1 block)
COc1cccc(NC(=O)N(C)C[C@H]2OCc3cn(nn3)CCCC(=O)N([C@H](C)CO)C[C@@H]2C)c1	none (no result: Calb FLC, IMP-1 inh-1, VIM-2 inh, PHOSPHO1 block)
O=C(COc1ccc2c3c(c(=O)oc2c1)CCC3)NCCN1CCOCC1	VIM-2 inh 18.8 | IMP-1 inh-2 inactive | VIM-2 FRET ctr inactive | TEM-1 counter inactive | VIM-2 inh conf 25.0
Cn1c2ccccc2c(=O)c2cc(C#Cc3ccsc3)ccc21	none
Cn1cccc1Cc1nnc(SCC(=O)N2CCCCCC2)n1-c1ccc(F)cc1	none
O=C(Cn1[nH]c(=O)c2ccccc2c1=O)NC1CCN(Cc2ccccc2)CC1	VIM-2 inh 20.4 | IMP-1 inh-2 inactive | VIM-2 FRET ctr inactive | TEM-1 counter inactive | VIM-2 inh conf 36.5
CCn1c(-c2cccnc2)n[nH]c1=S	none
O=C(c1[nH]c(C(F)(F)F)nc1-c1ccccc1)N1CCc2c([nH]c3ccccc23)C1	none (no result: Calb FLC, IMP-1 inh-1, VIM-2 inh, PHOSPHO1 block)
C=C(C)Cn1c(-c2cccs2)n[nH]c1=S	VIM-2 inh 48.4 | IMP-1 inh-2 inactive | VIM-2 FRET ctr 70.9 | TEM-1 counter inactive | VIM-2 inh conf 52.9
O=C(c1ccccc1)c1ccc(N2CCNCC2)cc1	VIM-2 inh 18 (no result: Calb FLC, ASAP1 GAP inh, ARFGAP1 inh) | IMP-1 inh-2 inactive | VIM-2 FRET ctr inactive | TEM-1 counter inactive | VIM-2 inh conf 46
Cc1cc(Nc2ccc(C)c(Br)c2)n2nc(C)nc2n1	VIM-2 inh 13.8 | IMP-1 inh-2 inactive | VIM-2 FRET ctr inactive | TEM-1 counter inactive | VIM-2 inh conf 27.6
CCCCCCn1cc(C(=O)O)c(=O)c2cc(F)c(N3CCN(C)CC3)cc21	VIM-2 inh 16 (no result: ASAP1 GAP inh, ARFGAP1 inh) | IMP-1 inh-2 inactive | VIM-2 FRET ctr inactive | TEM-1 counter inactive | VIM-2 inh conf 19
CN(C)C(=O)c1ccc(Nc2nc(-c3cccs3)nc3ccccc23)cc1	VIM-2 inh 21.9 | IMP-1 inh-2 inactive | VIM-2 FRET ctr inactive | TEM-1 counter inactive | VIM-2 inh conf 24.8
COc1ccc(-c2cc(C(F)(F)F)nc(SCCC(=O)N3CCN4CCCC4C3)n2)cc1 (configuration not stated)	VIM-2 inh 13 | IMP-1 inh-2 inactive | VIM-2 FRET ctr inactive | TEM-1 counter inactive | VIM-2 inh conf 29
Cc1nc2ccccc2c2oc(C(=O)N3CCN(C4CCCCC4)CC3)cc12	VIM-2 inh 19.4 | IMP-1 inh-2 inactive | VIM-2 FRET ctr inactive | TEM-1 counter inactive | VIM-2 inh conf 37.6
CN1CCN(CC(=O)Nc2c(C(=O)C3CC3)oc3ccccc23)CC1	VIM-2 inh 21.2 | IMP-1 inh-2 inactive | VIM-2 FRET ctr inactive | TEM-1 counter inactive | VIM-2 inh conf 35.7
C[C@@H]1CN([C@@H](C)CO)C(=O)c2cc(C3=CCCCC3)cnc2O[C@H]1CN(C)C(=O)Nc1cccc(F)c1	none (no result: Calb FLC, IMP-1 inh-1, VIM-2 inh, PHOSPHO1 block)
COC(=O)[C@@]12C[C@@H](CC(=O)N3CCOCC3)C(=O)N(Cc3ccccc3)C1=CCC(C)(C)C2	none (no result: Calb FLC, IMP-1 inh-1, VIM-2 inh, PHOSPHO1 block)
C/C(Cl)=C/Cn1c(NCCCn2ccnc2)nc2c1c(=O)[nH]c(=O)n2C	VIM-2 inh 21.6 | IMP-1 inh-2 inactive | VIM-2 FRET ctr inactive | TEM-1 counter inactive | VIM-2 inh conf 44.5
